According to ChEMBL document CHEMBL3421533, “The Discovery of Orally Bioavailable Tyrosine Threonine Kinase (TTK) Inhibitors: 3-(4-(heterocyclyl)phenyl)-1H-indazole-5-carboxamides as Anticancer Agents” (J Med Chem, 2015):

Key:
[1] = molecular target: Mast/stem cell growth factor receptor Kit (Homo sapiens, UniProt P10721); assay: Inhibition of human cKit by millipore radiometric assay
In short: (§1)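 Radiometric profiling against a 278-kinase panel was done with ATP at Km. Half-maximal inhibitory concentrations were then determined for the kinases most inhibited.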

[2] = molecular target: Serine/threonine-protein kinase PLK4 (Homo sapiens, UniProt O00444); assay: Inhibition of PLK4 (unknown origin) by indirect ELISA detection system
SW-620 = assay: Cytotoxicity against human SW620 cells after 5 days by sulforhodamine B assay; assay type: functional; conditions: SW-620, 120 h
In short: (§2)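 Cancer lines were seeded at 800–6000 cells per well according to growth rate, 24 h before compound overlay. After culture, cells were fixed in situ and stained with sulforhodamine B. GI50 values were derived by curve fitting.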

DU-145 = assay: Cytotoxicity against human DU145 cells after 5 days by sulforhodamine B assay; assay type: functional; conditions: DU-145, 120 h; in short: as §2
[3] = Clearance in Sprague-Dawley rat at 1 mg/kg, iv by LC-MS/MS analysis; assay type: ADME, organism-based; design: dose 1 mg/kg, route intravenous; conditions: in vivo
MDA-MB-468 [4] = assay: Antitumor activity against human MDA-MB-468 cells xenografted in CB-17 SCID mouse assessed as tumor growth inhibition at 30 mg/kg, po qd administered for 21 days measured 3 times per week during compound dosing relative to vehicle-treated control; assay type: functional; conditions: MDA-MB-468, 504 h, read-out: TGI
In short: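 Groups (n = 5) were randomized at a mean tumor volume of 80–120 mm³. Oral daily dosing for 21 days in 10% NMP/40% PEG400/50% DI water, top dose 30 mg/kg. Tumors were measured three times weekly, volume x²y/2, and TGI was computed against vehicle.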

[5] = molecular target: Proto-oncogene tyrosine-protein kinase receptor Ret (Homo sapiens, UniProt P07949); assay: Inhibition of human Ret by millipore radiometric assay; in short: as §1
[6] = Cytotoxicity against HMEC after 5 days by sulforhodamine B assay; assay type: cell-based; conditions: human, HMEC cells
In short: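 Cells were seeded at 800–6000 per well according to growth rate, 24 h before compound overlay. After culture they were fixed in situ and stained with sulforhodamine B. GI50 was calculated by curve fitting.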

SW48 = assay: Antitumor activity against human SW48 cells xenografted in CD-1 nude mouse assessed as tumor growth inhibition at 30 mg/kg, po qd administered for 21 days measured 3 times per week during compound dosing relative to vehicle-treated control; assay type: functional; conditions: SW48, 504 h, read-out: TGI
In short: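 Randomization into groups (n = 7) at 80–120 mm³ mean tumor volume. Compound was given orally once daily for 21 days in 10% NMP/40% PEG400/50% DI water, top dose 30 mg/kg. Tumor volume (x²y/2) was taken three times weekly, and TGI was calculated against vehicle.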

A2780 = assay: Cytotoxicity against human A2780 cells after 5 days by sulforhodamine B assay; assay type: functional; conditions: A2780, 120 h; in short: as §2
[7] = Cytotoxicity against human TOV21G cells after 5 days by sulforhodamine B assay; assay type: functional; conditions: 120 h; in short: as §2
SK-MEL-5 = assay: Cytotoxicity against human SK-MEL-5 cells after 5 days by sulforhodamine B assay; assay type: functional; conditions: SK-MEL-5, 120 h; in short: as §2
[8] = Half life in dog liver microsomes at 1 uM by LC-MS analysis; assay type: ADME, Canis lupus familiaris
[9] = molecular target: Mitogen-activated protein kinase 10 (Homo sapiens, UniProt P53779); assay: Inhibition of human JNK3 by millipore radiometric assay; in short: as §1
[10] = Cytotoxicity against human HCT116 cells after 5 days by sulforhodamine B assay; assay type: functional, HCT-116; in short: as §2
[11] = Half life in iv dosed dog; assay type: ADME, organism-based, Canis lupus familiaris; conditions: in vivo
[12] = AUCinfinity in Sprague-Dawley rat at 1 mg/kg, iv by LC-MS/MS analysis; assay type: ADME, organism-based; design: time infinity, dose 1 mg/kg, route intravenous; conditions: plasma
T47D = assay: Cytotoxicity against human T47D cells after 5 days by sulforhodamine B assay; assay type: functional; conditions: 120 h; in short: as §2
[13] = Cytotoxicity against human OV90 cells after 5 days by sulforhodamine B assay; assay type: functional; conditions: OV-90, 120 h; in short: as §2
HCT-116 = assay: Induction of chromosome segregation defect in human HCT116 cells assessed as anaphase and telophase cells with lagging chromosomes at 500 nM incubated for 6 hrs post double thymidine block by DAPI staining-based immunofluorescence microscopic analysis (reference value: 19 +/- 2%); assay type: functional
A549 = assay: Cytotoxicity against human A549 cells after 5 days by sulforhodamine B assay; assay type: functional; conditions: A549, 120 h; in short: as §2
[14] = molecular target: Mitogen-activated protein kinase 1 (Homo sapiens, UniProt P28482); assay: Inhibition of human MAPK1 by millipore radiometric assay; in short: as §1
COLO 205 = assay: Cytotoxicity against human COLO205 cells after 5 days by sulforhodamine B assay; assay type: functional; conditions: COLO 205, 120 h; in short: as §2
[15] = molecular target: Proto-oncogene tyrosine-protein kinase receptor Ret (Homo sapiens, UniProt P07949, V804L); assay: Inhibition of human Ret V804L mutant by millipore radiometric assay; in short: as §1
[16] = Cytotoxicity against human H23 cells after 5 days by sulforhodamine B assay; assay type: functional; conditions: NCI-H23, 120 h; in short: as §2
Mus musculus = assay: Toxicity in po dosed CD-1 nude mouse assessed as signs of overt toxicity administered as qd for 21 days; assay type: organism-based; conditions: in vivo, 504 h
In short: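 Female nude mice bearing subcutaneous tumors (80–120 mm³ at randomization) received vehicle (10% NMP/40% PEG400/50% water) or compound by daily oral dosing for 21 days. Doses were the MTD and ~2/3 MTD. Body weight and tumor volume were measured three times weekly. The MTD criterion (n = 3) was no body-weight loss over 20% and not moribund.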

[17] = molecular target: Aurora kinase B/Inner centromere protein (Homo sapiens, UniProt Q96GD4); assay: Inhibition of AURKB/INCENP (unknown origin) transfected in human HCT116 cells after 4 hrs by near infrared imager analysis; assay type: cell-based, HCT-116
In short: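 HCT116 cells transfected with wild-type TTK were arrested with nocodazole (200 ng/mL, 17 h). They were pretreated with MG132 (15 μM, 30 min), then exposed to compound or DMSO for 4 h. Blots were probed for phospho-TTK (Thr12/Ser15), phospho-Aurora A (Thr288)/B (Thr232), TTK and GAPDH. Bands were quantified by near-infrared imaging, and EC50 was fitted.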

[18] = Cmax in athymic CD1 nude mouse at 10 mg/kg, po by LC-MS/MS analysis; assay type: ADME, organism-based; design: dose 10 mg/kg, route oral; conditions: athymic CD1 nude, in vivo
[19] = Plasma protein binding in mouse; assay type: ADME; conditions: read-out: PPB (converted)
MDA-MB-468 [20] = assay: Cytotoxicity against human MDA-MB-468 cells after 5 days by sulforhodamine B assay; assay type: functional; in short: as §2
[21] = AUCinfinity in athymic CD1 nude mouse at 10 mg/kg, po by LC-MS/MS analysis; assay type: ADME, organism-based, Plasma; design: time infinity, dose 10 mg/kg, route oral; conditions: athymic CD1 nude, plasma
[22] = Oral bioavailability in Sprague-Dawley rat at 5 mg/kg by LC-MS/MS analysis; assay type: ADME, organism-based; conditions: in vivo

Chain of Mitogen-activated protein kinase 10 (P53779 whole entry): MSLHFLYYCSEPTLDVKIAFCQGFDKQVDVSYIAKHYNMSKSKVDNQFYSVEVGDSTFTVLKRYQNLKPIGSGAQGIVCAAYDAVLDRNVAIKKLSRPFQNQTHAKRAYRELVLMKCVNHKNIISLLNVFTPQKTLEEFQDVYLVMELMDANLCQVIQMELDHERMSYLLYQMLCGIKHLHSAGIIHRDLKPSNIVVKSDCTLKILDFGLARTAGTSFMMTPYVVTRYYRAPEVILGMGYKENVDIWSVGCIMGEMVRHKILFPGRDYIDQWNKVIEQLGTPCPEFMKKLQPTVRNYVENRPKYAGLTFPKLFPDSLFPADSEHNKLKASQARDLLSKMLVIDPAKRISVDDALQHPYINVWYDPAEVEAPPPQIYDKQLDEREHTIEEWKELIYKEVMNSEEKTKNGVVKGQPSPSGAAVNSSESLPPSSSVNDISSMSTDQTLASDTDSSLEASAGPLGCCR
Chain of Mast/stem cell growth factor receptor Kit (P10721 whole entry): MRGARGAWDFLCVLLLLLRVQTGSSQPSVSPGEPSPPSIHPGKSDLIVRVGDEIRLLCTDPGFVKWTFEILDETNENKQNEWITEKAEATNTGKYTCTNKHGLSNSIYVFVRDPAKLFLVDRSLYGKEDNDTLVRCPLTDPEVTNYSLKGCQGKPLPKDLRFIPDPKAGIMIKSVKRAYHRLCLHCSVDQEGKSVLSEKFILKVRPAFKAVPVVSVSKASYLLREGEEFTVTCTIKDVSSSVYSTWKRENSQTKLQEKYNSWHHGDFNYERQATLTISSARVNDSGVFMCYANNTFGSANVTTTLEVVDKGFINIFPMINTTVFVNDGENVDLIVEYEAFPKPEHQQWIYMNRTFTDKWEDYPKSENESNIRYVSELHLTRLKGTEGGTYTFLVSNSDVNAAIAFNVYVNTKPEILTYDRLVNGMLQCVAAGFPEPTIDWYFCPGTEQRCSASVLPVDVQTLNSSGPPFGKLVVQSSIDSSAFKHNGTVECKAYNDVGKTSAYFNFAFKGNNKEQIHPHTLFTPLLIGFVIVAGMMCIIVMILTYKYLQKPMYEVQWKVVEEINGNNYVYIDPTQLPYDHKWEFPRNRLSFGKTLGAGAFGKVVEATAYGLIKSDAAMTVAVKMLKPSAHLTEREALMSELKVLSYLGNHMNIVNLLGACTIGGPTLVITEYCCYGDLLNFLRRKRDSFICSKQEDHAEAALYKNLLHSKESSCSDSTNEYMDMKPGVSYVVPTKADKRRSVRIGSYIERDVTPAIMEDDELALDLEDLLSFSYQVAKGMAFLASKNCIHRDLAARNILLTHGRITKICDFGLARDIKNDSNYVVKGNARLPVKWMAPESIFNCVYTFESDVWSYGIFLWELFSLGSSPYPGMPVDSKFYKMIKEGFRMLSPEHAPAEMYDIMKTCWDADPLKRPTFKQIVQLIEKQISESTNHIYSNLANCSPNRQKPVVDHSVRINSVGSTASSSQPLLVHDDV
Chain of Proto-oncogene tyrosine-protein kinase receptor Ret (Homo sapiens, UniProt P07949, V804L) (P07949 29-1114 V804L limits assumed): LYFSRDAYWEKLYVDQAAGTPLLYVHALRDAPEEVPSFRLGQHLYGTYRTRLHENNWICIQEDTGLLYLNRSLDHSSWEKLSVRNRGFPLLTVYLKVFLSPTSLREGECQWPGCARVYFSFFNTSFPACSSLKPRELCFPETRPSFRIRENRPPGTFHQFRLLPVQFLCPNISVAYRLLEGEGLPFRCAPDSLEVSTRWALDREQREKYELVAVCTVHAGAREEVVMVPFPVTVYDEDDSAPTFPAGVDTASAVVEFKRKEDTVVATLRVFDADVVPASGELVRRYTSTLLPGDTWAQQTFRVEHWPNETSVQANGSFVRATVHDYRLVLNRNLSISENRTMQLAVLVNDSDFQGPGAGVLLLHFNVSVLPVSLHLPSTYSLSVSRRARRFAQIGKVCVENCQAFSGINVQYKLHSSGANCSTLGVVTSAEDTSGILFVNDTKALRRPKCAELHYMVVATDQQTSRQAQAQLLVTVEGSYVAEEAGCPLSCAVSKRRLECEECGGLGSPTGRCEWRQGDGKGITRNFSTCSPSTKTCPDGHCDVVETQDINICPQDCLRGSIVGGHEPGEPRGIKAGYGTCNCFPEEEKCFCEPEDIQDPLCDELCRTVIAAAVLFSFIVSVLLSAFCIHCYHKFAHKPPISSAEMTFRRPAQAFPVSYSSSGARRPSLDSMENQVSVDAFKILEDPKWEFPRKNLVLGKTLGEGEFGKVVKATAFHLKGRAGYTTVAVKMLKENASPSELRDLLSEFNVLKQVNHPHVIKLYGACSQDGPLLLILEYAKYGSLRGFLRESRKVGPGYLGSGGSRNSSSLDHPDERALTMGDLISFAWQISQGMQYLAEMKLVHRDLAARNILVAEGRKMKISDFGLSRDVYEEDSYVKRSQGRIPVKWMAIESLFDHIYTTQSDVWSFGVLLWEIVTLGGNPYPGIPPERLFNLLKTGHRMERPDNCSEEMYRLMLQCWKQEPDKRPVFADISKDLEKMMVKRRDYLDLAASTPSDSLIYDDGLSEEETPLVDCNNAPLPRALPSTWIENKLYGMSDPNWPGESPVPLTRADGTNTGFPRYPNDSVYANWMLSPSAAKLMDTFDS
Chain of Aurora kinase B/Inner centromere protein (Q96GD4 whole entry): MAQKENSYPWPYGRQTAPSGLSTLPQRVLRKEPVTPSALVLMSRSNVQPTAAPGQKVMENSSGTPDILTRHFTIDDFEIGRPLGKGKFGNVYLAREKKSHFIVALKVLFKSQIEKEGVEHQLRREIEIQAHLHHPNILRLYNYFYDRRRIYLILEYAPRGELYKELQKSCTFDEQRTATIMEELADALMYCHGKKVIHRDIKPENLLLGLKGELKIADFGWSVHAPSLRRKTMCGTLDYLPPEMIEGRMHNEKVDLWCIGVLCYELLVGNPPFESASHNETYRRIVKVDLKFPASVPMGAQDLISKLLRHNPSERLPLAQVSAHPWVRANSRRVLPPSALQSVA
Chain of Aurora kinase B/Inner centromere protein (Q9NQS7 whole entry, further chain): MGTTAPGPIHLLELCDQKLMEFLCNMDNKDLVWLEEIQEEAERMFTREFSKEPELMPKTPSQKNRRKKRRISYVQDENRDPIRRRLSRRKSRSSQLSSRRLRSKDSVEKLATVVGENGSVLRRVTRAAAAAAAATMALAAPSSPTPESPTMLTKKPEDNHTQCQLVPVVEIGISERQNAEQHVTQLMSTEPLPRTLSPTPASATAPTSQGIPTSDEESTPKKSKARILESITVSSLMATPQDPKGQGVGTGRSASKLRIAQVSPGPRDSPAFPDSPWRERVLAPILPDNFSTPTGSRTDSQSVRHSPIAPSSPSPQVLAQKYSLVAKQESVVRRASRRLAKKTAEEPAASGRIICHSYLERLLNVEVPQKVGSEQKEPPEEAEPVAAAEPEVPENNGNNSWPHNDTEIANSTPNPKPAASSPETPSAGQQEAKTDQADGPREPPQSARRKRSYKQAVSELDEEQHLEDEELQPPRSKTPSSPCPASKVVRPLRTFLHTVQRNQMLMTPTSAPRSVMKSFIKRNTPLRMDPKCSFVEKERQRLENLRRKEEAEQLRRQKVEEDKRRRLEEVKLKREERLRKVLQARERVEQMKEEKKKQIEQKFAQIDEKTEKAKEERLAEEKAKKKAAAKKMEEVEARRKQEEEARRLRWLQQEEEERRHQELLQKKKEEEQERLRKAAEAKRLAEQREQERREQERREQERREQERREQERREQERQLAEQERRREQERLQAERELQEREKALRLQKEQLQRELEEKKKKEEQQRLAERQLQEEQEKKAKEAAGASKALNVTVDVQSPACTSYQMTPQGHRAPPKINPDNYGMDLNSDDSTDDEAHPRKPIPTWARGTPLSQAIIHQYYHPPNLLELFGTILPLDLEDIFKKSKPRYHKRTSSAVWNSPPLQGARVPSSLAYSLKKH
Chain of Serine/threonine-protein kinase PLK4 (O00444 whole entry): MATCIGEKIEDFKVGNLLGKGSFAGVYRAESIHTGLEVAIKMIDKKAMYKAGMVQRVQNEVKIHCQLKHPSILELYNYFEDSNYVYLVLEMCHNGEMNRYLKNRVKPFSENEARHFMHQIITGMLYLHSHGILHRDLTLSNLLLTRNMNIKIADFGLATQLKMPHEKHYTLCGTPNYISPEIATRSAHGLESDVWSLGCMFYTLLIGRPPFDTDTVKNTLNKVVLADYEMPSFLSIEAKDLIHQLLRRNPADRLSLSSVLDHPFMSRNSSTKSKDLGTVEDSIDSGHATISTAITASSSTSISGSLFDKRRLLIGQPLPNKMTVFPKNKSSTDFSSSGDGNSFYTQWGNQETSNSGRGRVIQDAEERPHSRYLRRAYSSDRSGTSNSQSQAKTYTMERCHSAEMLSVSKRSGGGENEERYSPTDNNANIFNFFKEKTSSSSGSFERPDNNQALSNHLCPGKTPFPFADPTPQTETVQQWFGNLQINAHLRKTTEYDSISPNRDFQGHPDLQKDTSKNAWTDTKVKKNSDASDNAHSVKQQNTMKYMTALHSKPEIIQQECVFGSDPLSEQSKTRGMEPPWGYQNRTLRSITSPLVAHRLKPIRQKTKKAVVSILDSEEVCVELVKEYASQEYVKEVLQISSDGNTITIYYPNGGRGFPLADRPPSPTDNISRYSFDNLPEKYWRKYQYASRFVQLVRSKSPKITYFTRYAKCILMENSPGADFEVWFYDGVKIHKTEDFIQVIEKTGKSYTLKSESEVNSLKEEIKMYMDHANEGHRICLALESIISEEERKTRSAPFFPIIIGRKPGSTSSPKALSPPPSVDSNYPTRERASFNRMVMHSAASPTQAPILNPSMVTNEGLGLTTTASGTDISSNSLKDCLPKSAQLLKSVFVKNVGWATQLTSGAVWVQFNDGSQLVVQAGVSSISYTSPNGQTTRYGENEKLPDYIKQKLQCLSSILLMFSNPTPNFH

For `O=C(N[C@@H](c1ccccn1)C1CC1)c1ccc2[nH]nc(-c3ccc(N4[C@H]5CC[C@H]4CC(O)C5)cc3)c2c1` (stereo in doubt; 75), the IC50 [1] was over 30000 nM, the IC50 [2] was 130 nM and the GI50 (SW-620) was 30 nM. It also gave a GI50 (DU-145) of 17 nM, a clearance [3] of 66 mL/min/kg and an inhibition in vivo at 30 mg/kg (MDA-MB-468 [4]) of 98%. For the same molecule, the IC50 [5] was 2800 nM, the GI50 at 120 h [6] was over 30000 nM and the inhibition in vivo at 30 mg/kg (SW48) was 66%. The GI50 (A2780) was 20 nM, the GI50 [7] was 16 nM and the GI50 (SK-MEL-5) was 20 nM. The half-life at 1 µM [8] was over 1 h, the IC50 [9] was 68 nM and the GI50 [10] was 17 nM. The half-life [11] was 1.2 h, the AUC(0-inf) [12] was 250 ng·h/mL and the GI50 (T47D) was 20 nM. It also gave a GI50 [13] of 30 nM, an Activity (HCT-116) of 94% and a GI50 (A549) of 24 nM. It also gave an IC50 [14] of 320 nM, a GI50 (COLO 205) of 60 nM and an IC50 [15] of 250 nM. For the same molecule, the GI50 [16] was 36 nM, the Activity (Mus musculus) was “Non-toxic” and the EC50 [17] was over 6000 nM. It also gave a Cmax [18] of 2000 ng/mL, a fraction unbound [19] of 0.042 and a GI50 (MDA-MB-468 [20]) of 36 nM. The AUC(0-inf) [21] was 3000 ng·h/mL and the bioavailability [22] was 44%.
